Results as given in ChEMBL document CHEMBL1177727, “Diarylaniline derivatives as a distinct class of HIV-1 non-nucleoside reverse transcriptase inhibitors” (J Med Chem, 2010).
Active and inactive are the calls of the source. No cut-off for these calls is given here.

Legend:
[1] = Selectivity index, ratio of CC50 for human H9 cells to EC50 for HIV1 3B; format: toxicity, cell-based
Summary of the method: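 SI = CC50/EC50 in H9 cells. Toxicity by XTT on mock-infected H9 cultures set up identically to the HIV-1 IIIB infection wells (same drug concentrations, media changes days 1 and 4, 6-day culture).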

H9 = assay: Cytotoxicity against human H9 cells after 6 days by XTT assay; format: cell-based; details: h9, 144 h
Summary of the method: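 Mock-infected H9 human T cells (3 × 10⁵ cells/mL in RPMI 1640 with 10% fetal calf serum and L-glutamine, 37 °C, 5% CO₂) exposed to samples diluted from 10 mg/mL DMSO master stocks (screening at 100, 20, 4, 0.8 µg/mL). Media replaced on days 1 and 4, assay ended day 6. Viability by XTT, 50% cytotoxic concentration taken. Mean of three independent assays.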

[2] = system: Human immunodeficiency virus 1; assay: Antiviral activity against HIV1 3B infected in human H9 cells assessed as inhibition of viral replication after 6 days by p24 antigen based assay; format: functional, organism-based
Summary of the method: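 H9 cells (3 × 10⁵ cells/mL) infected with HIV-1 IIIB, 125 TCID₅₀ per well, with drug diluted from 10 mg/mL DMSO master stocks; screening at 100, 20, 4, 0.8 µg/mL, with further dilutions for actives. Media replaced on days 1 and 4; supernatant p24 antigen capture on day 6. Run alongside AZT control; averages of three independent assays.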

[3] = biological target: Human immunodeficiency virus type 1 reverse transcriptase (Human immunodeficiency virus 1) (UniProt Q72547); assay: Inhibition of HIV1 DH012 reverse transcriptase
Summary of the method: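 Reverse transcriptase activity of primary isolate HIV-1 DH012 measured with a colorimetric HIV-1 RT kit following the manufacturer's protocol, in the presence of various compound concentrations. The kit reads RNA-dependent DNA polymerase activity.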

[4] = system: Human immunodeficiency virus 1; assay: Antiviral activity against HIV1 with reverse transcriptase 6005MR mutant infected in human MT2 cells assessed as inhibition of p24 antigen production after 4 days by ELISA; format: functional, organism-based; details: Human immunodeficiency virus 1, MT2, 96 h
Summary of the method: (§1)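 Drug-resistant HIV-1 strains (Panacos) at MOI 0.001 TCID₅₀/cell, mixed with compound dilutions in RPMI 1640/10% FBS and cells at 6×10⁵ cells/mL, 37 °C. Compound-containing fresh medium added on day 2; supernatant p24 ELISA on day 4. Averages of three independent assays.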

[5] = system: Human immunodeficiency virus 1; assay: Antiviral activity against HIV1 with reverse transcriptase 8605MR mutant infected in human MT2 cells assessed as inhibition of p24 antigen production after 4 days by ELISA; format: functional, organism-based; details: Human immunodeficiency virus 1, MT2, 96 h; summary of the method: as §1
[6] = system: Human immunodeficiency virus 1; assay: Antiviral activity against HIV1 with reverse transcriptase A17 (K103N, Y181C) mutant infected in human MT2 cells assessed as inhibition of p24 antigen production after 4 days by ELISA; format: functional, organism-based; details: Human immunodeficiency virus 1, MT2, 96 h; summary of the method: as §1
[7] = system: Human immunodeficiency virus 1; assay: Resistant fold, ratio of EC50 for HIV1 with reverse transcriptase A17 (K103N, Y181C) mutant to EC50 for wild type HIV1 3B; format: functional
[8] = system: Human immunodeficiency virus 1; assay: Antiviral activity against HIV1 with reverse transcriptase Y181C mutant infected in human MT2 cells assessed as inhibition of p24 antigen production after 4 days by ELISA; format: functional, organism-based; details: Human immunodeficiency virus 1, MT2, 96 h; summary of the method: as §1
[9] = system: Human immunodeficiency virus 1; assay: Antiviral activity against wild type HIV1 3B infected in human MT2 cells assessed as inhibition of p24 antigen production after 4 days by ELISA; format: functional, organism-based; details: Human immunodeficiency virus 1, 3B, MT2, 96 h
Summary of the method: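 1 × 10⁴ MT-2 cells infected with HIV-1 IIIB (100 TCID₅₀) in RPMI 1640/10% FBS with graded compound overnight, then compound-free medium. Day-4 supernatants lysed in Triton X-100 and p24 measured by sandwich ELISA (HIVIG capture, anti-p24 mAb, TMB, A450) against a recombinant p24 standard curve. Triplicates; EC50 from percent inhibition via median-effect analysis.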

[10] = Human immunodeficiency virus 1, 3B, H9, 144 h, read-out: EC50

SMILES	Ratio CC50/EC50 [1]	CC50 (H9)	EC50 [2, 10]	also measured
Cc1ccc(Nc2cc(Oc3c(C)cc(Br)cc3C)c([N+](=O)[O-])cc2[N+](=O)[O-])cc1	12	53 µM	4.31 µM	
Cc1cccc(C)c1Oc1cc(Nc2ccc(C#N)cc2)c(N)cc1N	16	53.2 µM	3.23 µM	
COc1ccc(Nc2cc(Oc3c(C)cc(Br)cc3C)c([N+](=O)[O-])cc2[N+](=O)[O-])cc1	14	51.2 µM	3.63 µM	
COc1ccc(Nc2cc(Oc3c(C)cc(C)cc3C)c([N+](=O)[O-])cc2[N+](=O)[O-])cc1	> 20	> 59.1 µM	2.99 µM	
Cc1cc(C)c(Oc2cc(Nc3ccc(C#N)cc3)c(N)cc2[N+](=O)[O-])c(C)c1	520	32.2 µM	0.062 µM	
Cc1cc(Br)cc(C)c1Oc1ccc([N+](=O)[O-])c(Nc2ccc(C#N)cc2)c1	> 180	> 57.1 µM	0.317 µM	
Cc1cc(Br)cc(C)c1Oc1cc(Nc2ccc(C#N)cc2)c(N)cc1[N+](=O)[O-].Cl	3035			EC50 ([2]; h9, read-out: EC50): 0.012 µM
Cc1cc(C#N)cc(C)c1Oc1cc(Nc2ccc(C#N)cc2)c(N)cc1N	1698	51 µM	0.03 µM	Activity [3]: Active; EC50 [4]: 0.033 µM; EC50 [5]: 0.138 µM; EC50 [6]: 1.24 µM; Ratio EC50 [7]: 73.3; EC50 [8]: 1.73 µM; EC50 [9]: 0.065 µM
Cc1cc(C#N)cc(C)c1Oc1ccc(N)c(Nc2ccc(C#N)cc2)c1	711	49.8 µM	0.07 µM	
Cc1cc(C)c(Oc2cc(Nc3ccc(C#N)cc3)c([N+](=O)[O-])cc2[N+](=O)[O-])c(C)c1	> 214	> 59.8 µM	0.28 µM	
Cc1cc(Br)cc(C)c1Oc1cc(Nc2ccc(C#N)cc2)c(N)cc1[N+](=O)[O-]	2842		0.016 µM	EC50 [4]: 0.007 µM; EC50 [5]: 0.02 µM; EC50 [6]: 0.254 µM; Ratio EC50 [7]: 20.3; CC50 (H9; 144 h): 45.5 µM; EC50 [8]: 1.3 µM; EC50 [9]: 0.008 µM
Cc1cc(C#N)cc(C)c1Oc1cc(Nc2ccc(C#N)cc2)c([N+](=O)[O-])cc1[N+](=O)[O-]	> 14	> 58.3 µM	4.19 µM	
Cc1cccc(C)c1Oc1ccc([N+](=O)[O-])c(Nc2ccc(C#N)cc2)c1	22	69.6 µM	3.15 µM	
Cc1cc(C=O)cc(C)c1Oc1ccc([N+](=O)[O-])c(Nc2ccc(C#N)cc2)c1	6	14.2 µM	2.19 µM	
Cc1cc(C#N)cc(C)c1Oc1nc(Nc2ccc(C#N)cc2)nc(N)c1Br [ETRAVIRINE]				EC50 [6]: 0.575 µM; Ratio EC50 [7]: 9.9; EC50 [9]: 0.058 µM
Cc1cc(C#N)cc(C)c1Oc1ccc([N+](=O)[O-])c(Nc2ccc(C#N)cc2)c1	> 313	> 65.1 µM	0.208 µM	
Cc1cc(Br)cc(C)c1Oc1cc(Nc2ccc(Cl)cc2)c([N+](=O)[O-])cc1[N+](=O)[O-]				EC50 ([2]; h9): Not Active
Cc1cc(C#N)cc(C)c1Oc1cc(Nc2ccc(C#N)cc2)c(N)cc1[N+](=O)[O-]	20887	62.7 µM	0.003 µM	Activity [3]: Active; EC50 [4]: 0.005 µM; EC50 [5]: 0.005 µM; EC50 [6]: 0.231 µM; Ratio EC50 [7]: 18.9; EC50 [8]: 0.504 µM; EC50 [9]: 0.005 µM
Cc1cc(Br)cc(C)c1Oc1cc(Nc2ccc([N+](=O)[O-])cc2)c([N+](=O)[O-])cc1[N+](=O)[O-]	> 1	> 49.7 µM	> 49.7 µM	
Cc1cc(C)c(Oc2ccc(N)c(Nc3ccc(C#N)cc3)c2)c(C)c1	699	51 µM	0.073 µM	
Cc1cn([C@H]2C[C@H](N=[N+]=[N-])[C@@H](CO)O2)c(=O)[nH]c1=O [ZIDOVUDINE]	36019	1870 µM	0.052 µM	
Cc1cc(Br)cc(C)c1Oc1cc(Nc2ccc(C#N)cc2)c(N)cc1N	238	38.4 µM	0.161 µM	
COc1ccc(Nc2cc(Oc3c(C)cccc3C)c([N+](=O)[O-])cc2[N+](=O)[O-])cc1	> 16	> 61.1 µM	3.84 µM	
Cc1cc(Br)cc(C)c1Oc1ccc(N)c(Nc2ccc(C#N)cc2)c1	949	44.6 µM	0.047 µM	
Cc1cccc(C)c1Oc1cc(Nc2ccc(C#N)cc2)c([N+](=O)[O-])cc1[N+](=O)[O-]	> 113	> 61.9 µM	0.545 µM	
Cc1ccnc2c1NC(=O)c1cccnc1N2C1CC1 [NEVIRAPINE]				EC50 [4]: > 3.7 µM; EC50 [5]: > 3.7 µM; EC50 [6]: > 3.7 µM; EC50 [8]: > 3.7 µM; EC50 [9]: 0.053 µM
Cc1cc(C)c(Oc2cc(Nc3ccc(C#N)cc3)c(N)cc2N)c(C)c1	714	50 µM	0.07 µM	
Cc1cc(Br)cc(C)c1Oc1cc(Nc2ccc(C#N)cc2)c([N+](=O)[O-])cc1[N+](=O)[O-]	> 301	> 51.8 µM	0.172 µM	
Cc1cc(C=O)cc(C)c1Oc1cc(Nc2ccc(C#N)cc2)c([N+](=O)[O-])cc1[N+](=O)[O-]	38	57.9 µM	1.53 µM	
Cc1cc(C)c(Oc2ccc([N+](=O)[O-])c(Nc3ccc(C#N)cc3)c2)c(C)c1	> 1000	> 67 µM	0.067 µM	
